ChEMBL document CHEMBL5252514, “Conopeptide-Derived κ-Opioid Agonists (Conorphins): Potent, Selective, and Metabolic Stable Dynorphin A Mimetics with Antinociceptive Properties” (J Med Chem, 2016)
Where a SMILES comes first, the peptide text is derived from it.

What was measured:
[1] = molecular target: Kappa-type opioid receptor (Homo sapiens, UniProt P41145); assay: Displacement of [3H]U69593 from human kappa opioid receptor expressed in CHO-K1 cells incubated for 1 hr by 1450 microbeta scintillation counter analysis; type: cell-based
Kappa-type opioid receptor, sequence (P41145 whole entry): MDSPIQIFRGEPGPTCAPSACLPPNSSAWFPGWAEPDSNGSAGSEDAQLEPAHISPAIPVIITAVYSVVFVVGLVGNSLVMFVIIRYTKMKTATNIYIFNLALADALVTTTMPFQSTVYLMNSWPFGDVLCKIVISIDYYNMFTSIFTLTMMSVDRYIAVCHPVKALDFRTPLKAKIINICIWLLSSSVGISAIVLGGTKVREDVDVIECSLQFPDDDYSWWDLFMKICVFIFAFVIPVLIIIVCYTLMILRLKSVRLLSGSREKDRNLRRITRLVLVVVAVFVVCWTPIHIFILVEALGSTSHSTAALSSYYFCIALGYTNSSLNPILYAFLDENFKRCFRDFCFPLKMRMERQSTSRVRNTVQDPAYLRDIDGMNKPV
Method in brief: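 Membranes from transiently KOR-transfected CHO-K1 cells (~2 µg/well) used in SPA with 3H-U69,593 (1 nM). Competitor ranged 1 pM–10 µM in 50 mM Tris-HCl pH 7.4, 5 mM MgCl2, 0.1% BSA. Incubated 1 h at room temperature with shaking. Nonspecific binding defined with 10 µM dynorphin A. Sigmoidal dose-response fit; at least three independent experiments in triplicate.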

[2] = Metabolic stability in Wistar rat plasma assessed as half life by HPLC analysis; type: ADME, cell-free
Method in brief: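 Peptide at 1 mg/mL in sterile PBS pH 7.4 was mixed 1:1 with thawed, centrifuged Wistar rat plasma supernatant and incubated at 37°C in triplicate. Samples at 0, 1, 2, 3, 4, 6 and 24 h were quenched with acetonitrile and then 2% TFA/water, and analysed by HPLC with inline electrospray MS.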

In the case of `N=C(N)NCCC[C@@H](NC(=O)[C@@H]1CCC(=O)N1)C(=O)N[C@H](CCCNC(=N)N)C(=O)N[C@@H](CCC(N)=O)C(=O)N[C@@H](CC1CCCCC1)C(=O)N[C@H]1C[Se]SC[C@@H](C(N)=O)NC1=O`, the Ki [1] is reported as 0.0078 µM and the half-life [2] is reported as 6 h.

`N=C(N)NCCC[C@@H](NC(=O)[C@@H](CCCNC(=N)N)NC(=O)[C@@H]1CCCN1C(=O)c1ccc(Cl)c(Cl)c1)C(=O)N[C@@H](CCC(N)=O)C(=O)N[C@@H](CS)C(=O)N[C@@H](CC1CCCCC1)C(=O)N[C@H]1CSSC[C@@H](C(N)=O)NC1=O` gave a Ki [1] of 0.00098 µM and a half-life [2] of 1 h.

`COc1ccc(C(=O)N2CCC[C@H]2C(=O)N[C@H](CCCNC(=N)N)C(=O)N[C@H](CCCNC(=N)N)C(=O)N[C@@H](CCC(N)=O)C(=O)N[C@@H](CS)C(=O)N[C@@H](CC2CCCCC2)C(=O)N[C@H]2CSSC[C@@H](C(N)=O)NC2=O)cc1` showed a Ki [1] of 0.00059 µM and a half-life [2] of 2 h.

`N=C(N)NCCC[C@H](NC(=O)[C@H](CCCNC(=N)N)NC(=O)[C@@H]1CSSC[C@H](NC(=O)[C@@H](N)CC(N)=O)C(=O)N1)C(=O)N[C@@H](CCC(N)=O)C(=O)N[C@@H](Cc1cccc2ccccc12)C(=O)N[C@H]1CSSC[C@@H](C(N)=O)NC1=O` (HELM PEPTIDE1{N.C.C.R.R.Q.[O=C([C@H](Cc1cccc2ccccc12)N[*:1])[*:2]].C.C.[am]}$PEPTIDE1,PEPTIDE1,2:R3-3:R3|PEPTIDE1,PEPTIDE1,8:R3-9:R3$$$V2.0) showed a Ki [1] of 0.0029 µM and a half-life [2] of less than 0.25 h.

`N=C(N)NCCC[C@@H](NC(=O)c1cnc2ccccc2c1)C(=O)N[C@H](CCCNC(=N)N)C(=O)N[C@@H](CCC(N)=O)C(=O)N[C@@H](CC1CCCCC1)C(=O)N[C@H]1CSSC[C@@H](C(N)=O)NC1=O` showed a Ki [1] of 0.00071 µM and a half-life [2] of 0.75 h.

`N=C(N)NCCC[C@H](NC(=O)[C@@H](CCCNC(=N)N)NC(=O)[C@@H](CCCNC(=N)N)NC(=O)[C@@H]1CCCN1C(=O)c1ccccc1)C(=O)N[C@@H](CC1CCCCC1)C(=O)N[C@H]1CSSC[C@@H](C(N)=O)NC1=O` showed a Ki [1] of 0.00023 µM and a half-life [2] of 12 h.

Work on `N=C(N)NCCC[C@@H](NC(=O)[C@@H]1Cc2ccccc2CN1)C(=O)N[C@H](CCCNC(=N)N)C(=O)N[C@@H](CCC(N)=O)C(=O)N[C@@H](CC1CCCCC1)C(=O)N[C@H]1CSSC[C@@H](C(N)=O)NC1=O` yielded a Ki [1] of 0.00091 µM and a half-life [2] of 0.75 h.

With `N=C(N)NCCC[C@H](NC(=O)[C@H](CCCNC(=N)N)NC(=O)[C@@H]1CSSC[C@H](NC(=O)[C@@H](N)CC(N)=O)C(=O)N1)C(=O)N[C@@H](CCC(N)=O)C(=O)N[C@@H](CC1CCCCC1)C(=O)N[C@H]1CSSC[C@@H](C(N)=O)NC1=O` (HELM PEPTIDE1{N.C.C.R.R.Q.[Cha].C.C.[am]}$PEPTIDE1,PEPTIDE1,2:R3-3:R3|PEPTIDE1,PEPTIDE1,8:R3-9:R3$$$V2.0) the Ki [1] was 0.0013 µM and the half-life [2] was less than 0.25 h.

With `N=C(N)NCCC[C@H](NC(=O)[C@@H](CCCNC(=N)N)NC(=O)[C@@H]1CCC(=O)N1)C(=O)N[C@@H](CCC(N)=O)C(=O)N[C@@H](CC1CCCCC1)C(=O)N[C@H]1CSSC[C@@H](C(N)=O)NC1=O` the Ki [1] was 0.013 µM and the half-life [2] was 1.5 h.

Compound `N=C(N)NCCC[C@@H](NC(=O)[C@@H](CCCNC(=N)N)NC(=O)[C@@H]1CCCN1C(=O)c1ccc(Cl)cc1)C(=O)N[C@@H](CCC(N)=O)C(=O)N[C@@H](CC1CCCCC1)C(=O)N[C@H]1CSSC[C@@H](C(=O)O)NC1=O` has a Ki [1] of 0.795 µM.

In the case of `N=C(N)NCCC[C@@H](NC(=O)[C@@H](CCCNC(=N)N)NC(=O)[C@@H]1CCCN1C(=O)c1ccc(O)cc1)C(=O)N[C@@H](CCC(N)=O)C(=O)N[C@@H](CS)C(=O)N[C@@H](CC1CCCCC1)C(=O)N[C@H]1CSSC[C@@H](C(N)=O)NC1=O`, the Ki [1] is reported as 0.0012 µM and the half-life [2] is reported as 2 h.

With `CC[C@H](C)[C@H](NC(=O)[C@H](CCC(N)=O)NC(=O)[C@H](CCCNC(=N)N)NC(=O)[C@@H](N)CCCNC(=N)N)C(=O)N[C@H]1CSSC[C@@H](C(N)=O)NC1=O` (HELM PEPTIDE1{R.R.Q.I.C.C.[am]}$PEPTIDE1,PEPTIDE1,5:R3-6:R3$$$V2.0) the Ki [1] was 0.27 µM and the half-life [2] was 0.75 h.

Compound `N=C(N)NCCC[C@@H](NC(=O)[C@@H](CCCNC(=N)N)NC(=O)[C@@H]1CCCN1C(=O)c1ccccc1)C(=O)NCC(=O)N[C@@H](CC1CCCCC1)C(=O)N[C@H]1CSSC[C@@H](C(N)=O)NC1=O` has a Ki [1] of 0.00016 µM and a half-life [2] of 1 h.

In the case of `CC[C@H](C)[C@H](NC(=O)[C@H](CCC(N)=O)NC(=O)[C@H](CCCNC(=N)N)NC(=O)[C@H](Cc1c[nH]cn1)NC(=O)[C@@H]1CSSC[C@H](NC(=O)[C@@H](N)CC(N)=O)C(=O)N1)C(=O)N[C@H]1CSSC[C@@H](C(N)=O)NC1=O` (HELM PEPTIDE1{N.C.C.H.R.Q.I.C.C.[am]}$PEPTIDE1,PEPTIDE1,2:R3-3:R3|PEPTIDE1,PEPTIDE1,8:R3-9:R3$$$V2.0), the Ki [1] is reported as 0.137 µM.

`CC[C@H](C)[C@H](NC(=O)[C@H](CCC(N)=O)NC(=O)[C@H](C)NC(=O)[C@H](CCCNC(=N)N)NC(=O)[C@@H]1CSSC[C@H](NC(=O)[C@@H](N)CC(N)=O)C(=O)N1)C(=O)N[C@H]1CSSC[C@@H](C(N)=O)NC1=O` (HELM PEPTIDE1{N.C.C.R.A.Q.I.C.C.[am]}$PEPTIDE1,PEPTIDE1,2:R3-3:R3|PEPTIDE1,PEPTIDE1,8:R3-9:R3$$$V2.0) gave a Ki [1] of 0.406 µM.

In the case of `N=C(N)NCCC[C@@H](NC(=O)[C@@H](CCCNC(=N)N)NC(=O)[C@@H]1CCCN1C(=O)c1ccccc1)C(=O)N[C@@H](CCC(N)=O)C(=O)N[C@@H](CC1CCCCC1)C(=O)N[C@H]1CSSCCN(CC(N)=O)C1=O`, the Ki [1] is reported as 0.465 µM.

Work on `N=C(N)NCCC[C@@H](NC(=O)[C@@H](CCCNC(=N)N)NC(=O)[C@@H]1CCCN1C(=O)c1ccccc1)C(=O)N[C@@H](CCC(N)=O)C(=O)N[C@@H](CC1CCCCC1)C(=O)N1C[C@@H]2C[C@H]1C(=O)N[C@H](C(N)=O)CSS2` yielded a Ki [1] of 0.786 µM.

Compound `CC[C@H](C)[C@H](NC(=O)[C@H](CCC(N)=O)NC(=O)[C@H](CCCNC(=N)N)NC(=O)[C@H](CCCCN)NC(=O)[C@@H]1CSSC[C@H](NC(=O)[C@@H](N)CC(N)=O)C(=O)N1)C(=O)N[C@H]1CSSC[C@@H](C(N)=O)NC1=O` (HELM PEPTIDE1{N.C.C.K.R.Q.I.C.C.[am]}$PEPTIDE1,PEPTIDE1,2:R3-3:R3|PEPTIDE1,PEPTIDE1,8:R3-9:R3$$$V2.0) has a Ki [1] of 0.426 µM.

Compound `N=C(N)NCCC[C@@H](NC(=O)[C@@H]1CCC(=O)N1)C(=O)N[C@H](CCCNC(=N)N)C(=O)N[C@@H](CCC(N)=O)C(=O)N[C@@H](CC1CCCCC1)C(=O)N[C@H]1CSSCC[C@@H](C(N)=O)NC1=O` has a Ki [1] of 1.57 µM.

`CC[C@H](C)[C@H](NC(=O)[C@H](CCCNC(=N)N)NC(=O)[C@H](CCCNC(=N)N)NC(=O)[C@H](CC(C)C)NC(=O)[C@H](Cc1ccccc1)NC(=O)CNC(=O)CNC(=O)[C@@H](N)Cc1ccc(O)cc1)C(=O)N[C@@H](CCCNC(=N)N)C(=O)N1CCC[C@H]1C(=O)N[C@@H](CCCCN)C(=O)N[C@@H](CC(C)C)C(=O)N[C@@H](CCCCN)C(=O)N[C@@H](Cc1c[nH]c2ccccc12)C(=O)N[C@@H](CC(=O)O)C(=O)N[C@@H](CC(N)=O)C(=O)N[C@@H](CCC(N)=O)C(N)=O` showed a half-life [2] of 2 h.

`N=C(N)NCCC[C@@H](NC(=O)[C@@H](CCCNC(=N)N)NC(=O)[C@@H]1CCCN1C(=O)c1ccccc1)C(=O)N[C@@H](CC(=O)O)C(=O)N[C@@H](CC1CCCCC1)C(=O)N[C@H]1CSSC[C@@H](C(N)=O)NC1=O` showed a Ki [1] of 0.0102 µM.

`N=C(N)NCCC[C@@H](NC(=O)c1cccc(Br)c1)C(=O)N[C@H](CCCNC(=N)N)C(=O)N[C@@H](CCC(N)=O)C(=O)N[C@@H](CC1CCCCC1)C(=O)N[C@H]1CSSC[C@@H](C(N)=O)NC1=O` gave a Ki [1] of 0.0053 µM.

With `CC[C@H](C)[C@H](NC(=O)[C@H](CCC(N)=O)NC(=O)[C@H](CCCNC(=N)N)NC(=O)[C@H](CCCNC(=N)N)NC(=O)[C@@H]1CSSC[C@H](NC(=O)[C@@H](N)Cc2ccc(O)cc2)C(=O)N1)C(=O)N[C@H]1CSSC[C@@H](C(N)=O)NC1=O` (HELM PEPTIDE1{Y.C.C.R.R.Q.I.C.C.[am]}$PEPTIDE1,PEPTIDE1,2:R3-3:R3|PEPTIDE1,PEPTIDE1,8:R3-9:R3$$$V2.0) the Ki [1] was 0.0403 µM.

For `N=C(N)NCCC[C@@H](NC(=O)c1ccc(F)cc1)C(=O)N[C@H](CCCNC(=N)N)C(=O)N[C@@H](CCC(N)=O)C(=O)N[C@@H](CC1CCCCC1)C(=O)N[C@H]1CSSC[C@@H](C(N)=O)NC1=O`, the Ki [1] was 0.0054 µM.

`CC[C@H](C)[C@H](NC(=O)[C@H](CCC(N)=O)NC(=O)[C@H](Cc1c[nH]cn1)NC(=O)[C@H](CCCNC(=N)N)NC(=O)[C@@H]1CSSC[C@H](NC(=O)[C@@H](N)CC(N)=O)C(=O)N1)C(=O)N[C@H]1CSSC[C@@H](C(N)=O)NC1=O` (HELM PEPTIDE1{N.C.C.R.H.Q.I.C.C.[am]}$PEPTIDE1,PEPTIDE1,2:R3-3:R3|PEPTIDE1,PEPTIDE1,8:R3-9:R3$$$V2.0) gave a Ki [1] of 0.085 µM.

`C[C@H](NC(=O)[C@H](CCC(N)=O)NC(=O)[C@H](CCCNC(=N)N)NC(=O)[C@H](CCCNC(=N)N)NC(=O)[C@@H]1CSSC[C@H](NC(=O)[C@@H](N)CC(N)=O)C(=O)N1)C(=O)N[C@H]1CSSC[C@@H](C(N)=O)NC1=O` (HELM PEPTIDE1{N.C.C.R.R.Q.A.C.C.[am]}$PEPTIDE1,PEPTIDE1,2:R3-3:R3|PEPTIDE1,PEPTIDE1,8:R3-9:R3$$$V2.0) showed a Ki [1] of 2.45 µM.

`CC(C)C[C@H](NC(=O)[C@H](CCC(N)=O)NC(=O)[C@H](CCCNC(=N)N)NC(=O)[C@H](CCCNC(=N)N)NC(=O)[C@@H]1CSSC[C@H](NC(=O)[C@@H](N)CC(N)=O)C(=O)N1)C(=O)N[C@H]1CSSC[C@@H](C(N)=O)NC1=O` (HELM PEPTIDE1{N.C.C.R.R.Q.L.C.C.[am]}$PEPTIDE1,PEPTIDE1,2:R3-3:R3|PEPTIDE1,PEPTIDE1,8:R3-9:R3$$$V2.0) gave a Ki [1] of 0.024 µM.

Compound `N=C(N)NCCC[C@@H](NC(=O)[C@@H](CCCNC(=N)N)NC(=O)[C@@H]1CCCN1C(=O)c1ccccc1)C(=O)N[C@@H](CCCCN)C(=O)N[C@@H](CC1CCCCC1)C(=O)N[C@H]1CSSC[C@@H](C(N)=O)NC1=O` has a Ki [1] of 0.00059 µM.

Compound `N=C(N)NCCC[C@@H](NC(=O)[C@@H]1CCC(=O)N1)C(=O)N[C@H](CCCNC(=N)N)C(=O)N[C@@H](CCC(N)=O)C(=O)N[C@@H](CC1CCCCC1)C(=O)N[C@H]1CCSSCC[C@@H](C(N)=O)NC1=O` has a Ki [1] of 0.241 µM.
